Results: ChEMBL document CHEMBL3124843, “Synthesis, cytostatic, antimicrobial, and anti-HCV activity of 6-substituted 7-(het)aryl-7-deazapurine ribonucleosides” (J Med Chem, 2014)
Active and inactive are the calls of the source. How the calls were made is not given here.

How the values were obtained:
[1] = test system: HCT-116; experiment: Cytostatic activity against p53-deficient human HCT116 cells after 72 hrs by MTT assay; assay type: functional, cell-based; conditions: HCT-116, 72 h
Procedure, shortened: (§1)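 IC50 is the concentration that cuts cell growth by 50%, read by quantitative metabolic MTT staining after a 3-day treatment. The resistant sublines were made by raising the concentration of the cytotoxic drug step by step. CEM-DNR-bulk (daunorubicin-selected) stably overexpresses mrp-1. K562-TAX (paclitaxel-selected) expresses only mdr-1. HCT116p53−/− carries null p53 alleles. BJ and MRC-5 are nonmalignant fibroblasts.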

[2] = Antiproliferative activity against human HeLaS3 cells after 72 hrs by XTT assay; assay type: functional, cell-based; conditions: HeLa S3, 72 h
Procedure, shortened: (§2)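 Antiproliferative test on HL-60 promyelocytic leukemia and HeLa S3 cervical carcinoma cells growing in liquid suspension.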

[3] = test system: Pseudomonas aeruginosa; experiment: Antibacterial activity against Pseudomonas aeruginosa CCM 3955 after 24 hrs; assay type: functional, organism-based
[4] = Cytotoxicity against human HuH7 cells infected with Hepatitis C virus subtype 1b; assay type: cell-based, Huh-7
[5] = test system: Hepatitis C virus; experiment: Antiviral activity against Hepatitis C virus subtype 2a infected in human HuH7 cells; assay type: functional, organism-based, Hepacivirus hominis; conditions: genotype 2a, Huh-7
[6] = Cytostatic activity against human CEM-DNR-bulk cells after 72 hrs by MTT assay; assay type: functional, cell-based; procedure, shortened: as §1
[7] = test system: Escherichia coli; experiment: Antibacterial activity against Escherichia coli CCM 3954 after 24 hrs; assay type: functional, organism-based
[8] = test system: K562; experiment: Cytostatic activity against human K562 cells after 72 hrs by MTT assay; assay type: functional, cell-based; conditions: K562, 72 h; procedure, shortened: as §1
[9] = test system: K562; experiment: Cytostatic activity against paclitaxel-resistant human K562 cells after 72 hrs by MTT assay; assay type: functional, cell-based; conditions: K562, 72 h; procedure, shortened: as §1
[10] = test system: HepG2; experiment: Antiproliferative activity against human HepG2 cells after 72 hrs by XTT assay; assay type: functional, cell-based; conditions: HepG2, 72 h
[11] = test system: CCRF-CEM; experiment: Mitotic arrest in human CCRF-CEM cells assessed as pH3Ser10-positive cells at IC50 after 24 hrs by propidium iodide staining-based flow cytometric analysis (reference value: 1.4%); assay type: functional
[12] = test system: HCT-116; experiment: Cytostatic activity against human HCT116 cells after 72 hrs by MTT assay; assay type: functional, cell-based; conditions: HCT-116, 72 h; procedure, shortened: as §1
[13] = test system: Enterococcus faecalis; experiment: Antibacterial activity against Enterococcus faecalis CCM 4224 after 24 hrs; assay type: functional, organism-based
[14] = test system: CCRF-CEM; experiment: Cytostatic activity against human CCRF-CEM cells after 72 hrs by MTT assay; assay type: functional, cell-based; procedure, shortened: as §1
[15] = test system: Escherichia coli; experiment: Antibacterial activity against multi-resistant Escherichia coli C/16702 after 24 hrs; assay type: functional, organism-based
[16] = test system: Staphylococcus aureus; experiment: Antibacterial activity against Staphylococcus aureus CCM 3953 after 24 hrs; assay type: functional, organism-based
[17] = test system: Pseudomonas aeruginosa; experiment: Antibacterial activity against multi-resistant Pseudomonas aeruginosa A/16575 after 24 hrs; assay type: functional, organism-based
[18] = test system: Candida tropicalis; experiment: Antifungal activity against Candida tropicalis after 48 hrs; assay type: functional, organism-based
[19] = test system: Staphylococcus aureus; experiment: Antibacterial activity against methicillin-resistant Staphylococcus aureus MRSA 4591 after 24 hrs; assay type: functional, organism-based
[20] = Cytotoxicity against human HuH7 cells infected with Hepatitis C virus subtype 2a; assay type: cell-based, Huh-7
[21] = test system: MRC5; experiment: Cytostatic activity against human MRC5 cells after 72 hrs by MTT assay; assay type: ADME, cell-based; conditions: MRC5, 72 h; procedure, shortened: as §1
[22] = test system: Candida albicans; experiment: Antifungal activity against Candida albicans after 48 hrs; assay type: functional, organism-based
[23] = test system: CCRF-CEM; experiment: Cell cycle arrest in human CCRF-CEM cells assessed as accumulation at sub-G1 phase at IC50 after 24 hrs by propidium iodide staining-based flow cytometric analysis (reference value: 9.6%); assay type: functional
[24] = test system: A549; experiment: Cytostatic activity against human A549 cells after 72 hrs by MTT assay; assay type: functional, cell-based; conditions: A549, 72 h; procedure, shortened: as §1
[25] = test system: Hepatitis C virus; experiment: Antiviral activity against Hepatitis C virus subtype 1b infected in human HuH7 cells; assay type: functional, organism-based, Hepacivirus hominis; conditions: genotype 1b, Huh-7
[26] = test system: HL-60; experiment: Antiproliferative activity against human HL60 cells after 72 hrs by XTT assay; assay type: functional, cell-based; conditions: HL-60, 72 h; procedure, shortened: as §2
[27] = test system: Staphylococcus haemolyticus; experiment: Antibacterial activity against methicillin-resistant Staphylococcus haemolyticus A/16568 after 24 hrs; assay type: functional, organism-based
[28] = test system: Pichia kudriavzevii; experiment: Antifungal activity against Candida crusei after 48 hrs; assay type: functional, organism-based
[29] = test system: CCRF-CEM; experiment: Inhibition of RNA synthesis in human CCRF-CEM cells assessed as BrU-positive cells at IC50 after 24 hrs by propidium iodide staining-based flow cytometric analysis (reference value: 43.3%); assay type: functional; set-up: scale not given: the % may be the effect or the level left
[30] = test system: BJ; experiment: Cytostatic activity against human BJ cells after 72 hrs by MTT assay; assay type: ADME, cell-based; procedure, shortened: as §1
[31] = test system: Candida parapsilosis; experiment: Antifungal activity against Candida parapsilosis after 48 hrs; assay type: functional, organism-based

SMILES	IC50 [1] [nM]	IC50 [2] [nM]	Activity [3]	CC50 [4] [nM]	EC50 [5] [nM]	IC50 [6] [nM]	Activity [7]	IC50 [8] [nM]	IC50 [9] [nM]	IC50 [10] [nM]	Activity [11] [%]	IC50 [12] [nM]	Activity [13]	IC50 [14] [nM]	Activity [15]	Activity [16]	Activity [17]	Activity [18]	Activity [19]	CC50 [20] [nM]	also measured
COc1ncnc2c1c(-c1ccsc1)cn2[C@@H]1O[C@H](CO)[C@@H](O)[C@H]1O	140	3350	inactive	> 44000	> 44000	7640	inactive	90	3450	430	2.9	120	inactive	2570	inactive	inactive	inactive	inactive	inactive	> 44000	IC50 [21]: 75300 nM; Activity [22]: inactive; Activity [23]: 75%; IC50 [24]: 5170 nM; EC50 [25]: 550 nM; IC50 [26]: 130 nM; Activity [27]: inactive; Activity [28]: inactive; Activity [29]: 0.5%; IC50 [30]: 64300 nM; Activity [31]: inactive
CNc1ncnc2c1c(-c1ccco1)cn2[C@@H]1O[C@H](CO)[C@@H](O)[C@H]1O	440	5000	inactive	> 44000	140	> 20000	inactive	220	15100	850	1.4	230	inactive	180	inactive	inactive	inactive	inactive	inactive	> 44000	IC50 [21]: 90800 nM; Activity [22]: inactive; IC50 [24]: 2570 nM; EC50 [25]: 60 nM; IC50 [26]: 620 nM; Activity [27]: inactive; Activity [28]: inactive; Activity [29]: 1%; IC50 [30]: 5040 nM; Activity [31]: inactive
COc1ncnc2c1c(-c1ccoc1)cn2[C@@H]1O[C@H](CO)[C@@H](O)[C@H]1O	130	1790	inactive	> 44000	8280	> 20000	inactive	190	2820	290	1.6	110	inactive	110	inactive	inactive	inactive	inactive	inactive	> 44000	IC50 [21]: 29400 nM; Activity [22]: inactive; Activity [23]: 8.5%; IC50 [24]: 1160 nM; EC50 [25]: 330 nM; IC50 [26]: 150 nM; Activity [27]: inactive; Activity [28]: inactive; Activity [29]: 0.7%; IC50 [30]: 28800 nM; Activity [31]: inactive
CN(C)c1ncnc2c1c(-c1ccsc1)cn2[C@@H]1O[C@H](CO)[C@@H](O)[C@H]1O	> 20000	> 15000	inactive	> 44000	> 44000	> 20000	inactive	530	> 20000	> 20000	0.7	> 20000	inactive	3480	inactive	inactive	inactive	inactive	inactive	> 44000	IC50 [21]: > 100000 nM; Activity [22]: inactive; Activity [23]: 6.8%; IC50 [24]: > 20000 nM; EC50 [25]: 38400 nM; IC50 [26]: 1920 nM; Activity [27]: inactive; Activity [28]: inactive; Activity [29]: 0.7%; IC50 [30]: > 100000 nM; Activity [31]: inactive
